Test results: publication PMC6044901 (ACS Omega, 2018)

Columns and labels:
[1] = PK after iv injection in mice; type: in vivo; details: iv 1 mg/kg, GLP-1 ELISA, T1/2 elim unavailable
Outline: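 Male ICR mice, 6 weeks old, n = 3, given a single iv injection: 1 mg/kg as GLP-1 peptide-equivalent weight for screening, or 300 nmol/kg. Tail-vein blood taken at 0, 12, 24, 48, 72, 96, 120 and 144 h; plasma stored at −80 °C. Active GLP-1 ELISA with a four-parameter logistic standard curve. Half-life computed; mean of three measurements.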

[2] = PK after sc injection in mice; type: in vivo; details: male, Crl:CD1 (ICR), mouse, plasma, 100 nmol/kg
Outline: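 Male ICR mice, 6 weeks old, n = 3, given a single sc injection: test compound at 100 or 300 nmol/kg, or liraglutide at 100 nmol/kg. Tail-vein plasma sampled at 0–144 h (0, 12, 24, 48, 72, 96, 120, 144 h) and stored at −80 °C. Active GLP-1 ELISA with a four-parameter logistic fit. Bioavailability from sc and iv dosing run in parallel.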

[3] = iv; cited from earlier work
[4] = nonhuman primate; cited from earlier work

CCCCCCCCCCCCCCCC(=O)N[C@@H](CCC(=O)NCCCC[C@H](NC(=O)[C@H](C)NC(=O)[C@H](C)NC(=O)[C@H](CCC(N)=O)NC(=O)CNC(=O)[C@H](CCC(=O)O)NC(=O)[C@H](CC(C)C)NC(=O)[C@H](Cc1ccc(O)cc1)NC(=O)[C@H](CO)NC(=O)[C@H](CO)NC(=O)[C@@H](NC(=O)[C@H](CC(=O)O)NC(=O)[C@H](CO)NC(=O)[C@@H](NC(=O)[C@H](Cc1ccccc1)NC(=O)[C@@H](NC(=O)CNC(=O)[C@H](CCC(=O)O)NC(=O)[C@H](C)NC(=O)[C@@H](N)Cc1cnc[nH]1)[C@@H](C)O)[C@@H](C)O)C(C)C)C(=O)N[C@@H](CCC(=O)O)C(=O)N[C@@H](Cc1ccccc1)C(=O)N[C@H](C(=O)N[C@@H](C)C(=O)N[C@@H](Cc1c[nH]c2ccccc12)C(=O)N[C@@H](CC(C)C)C(=O)N[C@H](C(=O)N[C@@H](CCCNC(=N)N)C(=O)NCC(=O)N[C@@H](CCCNC(=N)N)C(=O)NCC(=O)O)C(C)C)[C@@H](C)CC)C(=O)O [liraglutide, reference compound]
plasma immunoreactive GLP-1 level at 48 h after iv injection [1]: below the detection limit | MRT [2]: 15.5 h

Glucagon-like peptide-1 [GLP-1]
half-life (T1/2 elim) injected intravenously [3]: ≤ 2 min

B1: 99 kDa HPN-conjugated G-CSF: 99 kDa heparosan-conjugated G-CSF, ref 39 (conjugate, UniProt P09919 31-207, looked up)
Granulocyte …: TPLGPASSLPQSFLLKCLEQVRKIQGDGAALQEKLVSECATYKLCHPEELVLLGHSLGIPWAPLSSCPSQALQLAGCLSQLHSGLFLYQGLLQALEGISPELGPTLDTLQLDVADFATTIWQQMEELGMAPALQPTQGAMPAFASAFQRRAGGVLVASHLQSFLEVSYRVLRHLAQP
modifications: 99 kDa heparosan conjugate
T1/2 elim [4]: 190 h
